According to article PMC4709821 (ACS Infectious Diseases, 2015):
Values after ≈ are worked out from the molar mass of the structure shown.

Legend:
[1] = system: Rlm1-lacZ reporter of CWIP activity; test: Rlm1-lacZ cell wall integrity pathway; type: cell-based, S. cerevisiae; details: exposure of cells harboring the reporter plasmid
Outline: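 S. cerevisiae CRY2 (W303 background) carried a plasmid with lacZ driven by two consensus Rlm1 binding sites. Cells were grown overnight in SC lacking uracil at 30 °C, diluted to 0.1 OD600 in YPD and grown to 0.4. They were dispensed at 0.05 OD600, and test compound was pinned in. Plates stood 4 h at room temperature before Gal-Screen luminescence read-out against solvent wells. Values are the mean of three replicates.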

Mpk1 phosphorylation = test: Western blot of Mpk1 phosphorylation in C. neoformans; type: cell-based; details: exponential phase cells, MPK1-FLAG strain
[2] = system: C. neoformans strain CM108; test: MIC at 30 and 37 °C with strain CM108; type: cell-based; details: Cryptococcus neoformans
Outline: (§1)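 MIC was determined by the CLSI-approved method, read at a 72 h end point. Congenic CM108 and mpk1Δ strains came from the Fungal Genetics Stock Center. CM108 was tested at 30 and 37 °C and mpk1Δ at 30 °C.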

[3] = system: protein kinase C 1 (Pkc1); test: Cellular protein kinase C activity; type: biochemical, C. neoformans; details: cell lysates
Outline: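 Cells were grown overnight in YPD at 30 °C, washed three times in DPBS, adjusted to 1 × 10^7 cells/mL and lysed with glass beads in kit extraction buffer. Equal total protein plus a dilution series of test compound went into each reaction with a fluorescent Pkc1-specific substrate for 30 min. Products were separated on agarose gel, quantified by densitometry and expressed as % of DMSO reactions. Staurosporine served as reference inhibitor.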

[4] = Stability in mouse plasma; type: in vitro ADME; details: after 5 h of incubation
C. neoformans H99 cells = test: Checkerboard assay of interaction with caspofungin; type: cell-based, Cryptococcus neoformans
C. neoformans [5] = test: Alamar blue viability assay with and without 1 M sorbitol; type: cell-based, Cryptococcus neoformans
Outline: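 C. neoformans was grown overnight in YPD at 30 °C and seeded at 1.5 × 10^4 cells/mL into a dilution series of test compound, in synthetic complete medium with or without 1 M sorbitol. Plates ran 24 h at 37 °C, then Alamar blue (1:10) was added for 2 h at 37 °C. Fluorescence (Ex 544/Em 590) was compared to DMSO wells, and IC50 was obtained by curve fitting.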

HEK293 cells = test: Mammalian cell cytotoxicity; type: cell-based, human; details: higher concentrations not tested
C. neoformans mpk1Δ = test: MIC against the congenic mpk1Δ strain; type: cell-based, Cryptococcus neoformans; details: 30 °C
Outline: as §1

[6] = Stability in human plasma; type: in vitro ADME; details: after 5 h of incubation
C. neoformans [7] = details: cited from earlier work

O=S(=O)(O)c1cc(Nc2nc(Nc3ccccc3)nc(N(CCO)CCO)n2)ccc1/C=C/c1ccc(Nc2nc(Nc3ccccc3)nc(N(CCO)CCO)n2)cc1S(=O)(=O)O [Calcofluor white]
increase in β-galactosidase activity [1]: 5 fold
Mpk1 phosphorylation caused by the agent alone (Mpk1 phosphorylation): induced phosphorylation of Mpk1

Cc1ccc(C(C)C)c(OCCn2c(S)nc3ccccc32)c1 [Compound 1, 1-(2-(2-isopropyl-5-methylphenoxy)ethyl)-1H-benzo[d]imidazole-2(3H)-thione]
MIC ([2]; CM108, 30 °C): 16 µg/mL (≈ 49 µM)
MIC ([2]; CM108, 37 °C): 8 µg/mL (≈ 24.5 µM)
protein kinase C activity as percentage of DMSO-treated samples ([3]; concentrations as high as 10-fold above its MIC): 91 ± 3%
remaining intact in plasma [4]: 100%
fractional inhibitory concentration index (FICI) (C. neoformans H99 cells; combination of 1 with caspofungin, 1 at 2-fold below its MIC): 0.625
reduction of the concentration of caspofungin needed to inhibit C. neoformans (C. neoformans H99 cells; subinhibitory concentrations of 1): 8 fold
sorbitol suppression of anticryptococcal activity (C. neoformans [5]): sorbitol-suppressable
concentration up to which nontoxic (HEK293 cells): ≥ 80 µM
activity against strain from which MPK1 has been deleted (C. neoformans mpk1Δ): active
remaining intact in plasma [6]: 100%

CCN(CC)CCOc1ccc(C(=C(Cl)c2ccccc2)c2ccccc2)cc1 [clomiphene]
AK signal / cell lysis (C. neoformans [7]; positive control of the screen): strong AK signal

OC(Cn1cncn1)(Cn1cncn1)c1ccc(F)cc1F [fluconazole]
AK activity compared to solvent controls (C. neoformans [7]): no increase

CN[C@@H]1C[C@H]2O[C@@](C)([C@@H]1OC)n1c3ccccc3c3c4c(c5c6ccccc6n2c5c31)C(=O)NC4 [staurosporine, reference compound]
reduction in Pkc1 activity ([3]; data not shown): 25%
